Compound activity as filed in PubChem BioAssay.
T cell HTS: T cell immune modulation candidate. 2C CD8+ T cell-vesicle binding, flow cytometry; active compounds read low. response (vesicle binding), % at 7 µM. actives 0.068% (n = 330,000);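 active = response, share of CD8 T cells binding vesicles, and their 90th percentile fluorescence all below set limits, cut at about 80% in these data, passing the limit was not always enough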;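 note: values below 100% mean blocked vesicle binding to the CD8+ T cells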
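Read-out – percent CD8+ FL2 mean versus row control · System – murine 2C transgenic CD8+ T lymphocytes · Times – 1.5 h cell–vesicle binding at 37 °C, then 20 min icy labelling · Control set – naked vesicles low, QL9 vesicles with vehicle high · Detection – cytometric PE anti-B7-1 and Alexa647 anti-CD8 signals after 1% paraformaldehyde fixation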
CHT inh: inhibitors of human choline transporter CHT; Q9GZV3; CHT-expressing cells, membrane potential dye, choline response; active compounds read low; B-score at 10 µM; actives 0.86% (n = 310,000);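 active = B-score over 3 SD under the library average, and starting fluorescence ratio not unusually high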;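 note: choline stimulus applied at its EC90 after an EC20 pre-addition; B-score computed on integrated fluorescence ratio after choline addition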
Target sequence (Q9GZV3 whole entry, looked up): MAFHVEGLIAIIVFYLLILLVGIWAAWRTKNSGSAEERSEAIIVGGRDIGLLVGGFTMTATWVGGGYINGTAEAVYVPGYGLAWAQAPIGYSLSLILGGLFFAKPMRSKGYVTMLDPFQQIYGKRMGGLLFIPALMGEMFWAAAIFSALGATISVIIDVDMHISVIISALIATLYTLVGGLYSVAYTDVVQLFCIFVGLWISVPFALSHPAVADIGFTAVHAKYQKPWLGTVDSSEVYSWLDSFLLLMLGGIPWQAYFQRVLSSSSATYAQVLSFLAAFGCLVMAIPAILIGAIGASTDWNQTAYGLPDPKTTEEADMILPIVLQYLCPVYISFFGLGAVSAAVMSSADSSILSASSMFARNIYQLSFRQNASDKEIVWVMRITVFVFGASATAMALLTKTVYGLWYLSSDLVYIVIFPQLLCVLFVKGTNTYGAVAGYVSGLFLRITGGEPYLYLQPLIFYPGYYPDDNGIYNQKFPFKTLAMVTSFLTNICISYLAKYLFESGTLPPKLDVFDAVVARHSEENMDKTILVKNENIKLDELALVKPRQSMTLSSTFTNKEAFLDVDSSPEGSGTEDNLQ
CHT PAM: allosteric activators of human choline transporter CHT. actives 0.49% (n = 310,000). AID 488977. B-score at 10 µM. CHT-expressing cells, membrane potential dye, choline EC20; active compounds read high; LV-AA mutant CHT in HEK293 cells;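 active = initial fluorescence not abnormally high and integrated response B-score, plate-corrected, over 3 SD above library mean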
VLA-4 inh: inhibition in a human VLA-4 binding assay. inhibition, % (about 7 µM as worked out from the volumes in the protocol). P13612. actives 0.2% (n = 330,000). VLA-4 expressing cells, ligand binding flow cytometry; in the data active = inhibition above about 50%
CHT inh conf: human CHT inhibition, confirmatory screen | shares compounds with CHT inh | CHT-expressing cells, choline membrane potential dye; LV-to-AA substituted CHT, HEK293 cells | CHT activity remaining % of control (active compounds read low), % at 10 µM | actives 70% (n = 2,400);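 active = choline transporter activity left, mean of duplicates at 10 µM, below buffer-only control mean minus 3 SD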;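 note: depolarization triggered by choline at its EC90 following an EC20 pre-addition; 0% = hemicholinium-3 full block and 100% = buffer-only control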
HEK293 CHT ctr: counter-screen for CHT inhibitors: effect in parental HEK293 cells; shares compounds with CHT inh; membrane potential dye, choline response; active = decrease or increase beyond buffer ±3SD; membrane potential ratio readout (active if shifted either direction beyond buffer ±3SD; no single direction) at 10 µM; actives 4% (n = 2,400); AID 493222;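 note: parental cells lack the transporter so any hit is non-specific; ratio is peak minus trough fluorescence over baseline after EC90 choline challenge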
* = called active by the depositor; i = inactive; . = not tested or not shown. Compounds with a hit are over-represented: about 1.5% of the library has one in this group of screens.

SMILES	T cell HTS	CHT inh	CHT PAM	VLA-4 inh	CHT inh conf	HEK293 CHT ctr
Cc1ccc(CSc2nnc(CCNC(=O)OC(C)(C)C)o2)cc1	612	-5.3*	i	5	69%*	i
CCn1c(CNc2ccc(Cl)cc2)nnc1SCC#N	327	i	i	-3	.	.
COc1ccc(CSc2nc3nc(C)cc(C)n3n2)cc1F	52	-6*	i	7	46%*	i
CC1=NOC(=O)/C1=C/c1ccc(O)c(Br)c1	195	-9.6*	i	-3	21%*	i
Nn1c(SCc2ccccc2)nc2ccccc21	206	i	i	2	.	.
O=c1c(-c2ccc(O)cc2O)coc2cc(O)cc(O)c12	220	i	i	9	.	.
CCOC(=O)N1CCC(NC(=O)C2CCCN(Cc3nc(-c4cccc(Cl)c4)oc3C)C2)CC1 (centres undefined)	185	-6.4*	i	16	51%*	i
Cc1nc2cc(C(=O)N3c4ccccc4CC3C)ccc2s1 (centres undefined)	268	-5.3*	i	5	56%*	i
COc1ccc(CC(=O)N(Cc2ccccc2)c2ccc(C)cc2)cc1OC	356	i	i	12	.	.
O=C(OCc1nc2ccsc2c(=O)[nH]1)c1cc(Br)c(Br)s1	464	-7.7*	i	4	64%*	i
Cc1ccc(NC(=O)c2cc(S(=O)(=O)N3CCCCC3)ccc2N2CCOCC2)cc1F	390	i	i	11	.	.
COc1cc(OC)c2c(-c3ccccc3)cc(=O)oc2c1C(CCN1CCCC(C)C1)c1ccc2c(c1)OCO2 (centres undefined)	214	i	i	40	.	.
CCOC(=O)c1c(CCl)nc2ccccc2c1C	210	-8.9*	i	2	68%*	i
Cc1ccc([N+](=O)[O-])c2cccnc12	257	i	i	-6	.	.
COc1ccc(C(=O)CSc2[nH]c(=O)cc(C(F)(F)F)c2C#N)cc1	84	-14*	i	-2	45%*	i
Cc1cc(C)c2nc(N3CCCN(C(=O)c4cnccn4)CC3)c(C#N)cc2c1	163	-5.2*	i	-15	38%*	i
O=C(NC1CCCC1)C(c1cccnc1)N(CCc1ccccc1)C(=O)c1ccco1 (centres undefined)	252	-6*	i	-12	55%*	i
Cc1cc(NC(=O)CSCC(=O)OCC(=O)c2cccc(Br)c2)no1	i	.	.	0	.	.
Cc1ccc(CSc2nnc(SCC(=O)N/N=C/c3ccc(C(=O)O)cc3)s2)cc1	168	-5*	i	4	i	i
CCc1nn(CCCC(=O)N2CCc3ccccc3C2)c(=O)c2cc3occc3n12	277	-5.7*	i	-2	58%*	-9*
O=C(O)CC(NC(=O)c1sc2ccccc2c1Cl)c1ccc(OC2CCCC2)cc1 (centres undefined)	278	-5.2*	i	6	28%*	i
CCc1nn(C(C)C(=O)NC(C)CCc2ccco2)c(=O)c2cc3occc3n12 (centres undefined)	188	-5.9*	i	13	49%*	-14*
CC1=NN(c2ccccc2)C(=O)/C1=C/c1ccc(Cl)cc1	147	i	i	7	.	.
CCOC(=O)N1CCN(C(=O)CCCn2c(=O)[nH]c3ccccc3c2=O)CC1	456	-5.9*	i	14	5.0%*	i
CCc1nn(C(C)C(=O)NCCc2ccccc2)c(=O)c2cc3occc3n12 (centres undefined)	422	-5.7*	i	12	i	i
Cc1ccc(C(=O)C[n+]2cccc3ccccc32)cc1	259	-6.5*	i	-299	29%*	i
Cc1n[nH]c(=O)c2c(NC(=O)CSc3nc4ccccc4c(=O)n3C(C)C)oc(C)c12	251	-10*	i	-4	48%*	i
O=C(Nc1cc(C(F)(F)F)ccc1-n1cncn1)c1ccc([N+](=O)[O-])o1	345	-6.1*	i	-1	33%*	i
O=[N+]([O-])/C(C(=C(Cl)Cl)N1CCN(Cc2ccccc2)CC1)=C1\NCCN1Cc1ccc(Cl)nc1	385	-13*	i	-4	4.7%*	i
